Source: PMC6133219 (Anti-Cancer Drugs, 2018)

Tests used:
[1] = cited from earlier work
[2] = system: MDA-MB-231-LM2 lung metastases; assay: MDA-MB-231-LM2 lung metastases model in SCID-beige mice; format: in vivo, mouse; settings: for antitumor effect: MDA-MB-231-LM2, DZ-2384 0.5, 1.5, 4.5 mg/kg, docetaxel 2, 4 mg/kg
Method in brief: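 Female SCID-beige mice (6–8 weeks) received 2.5×10^5 MDA-MB-231-LM2 cells via lateral tail vein. About 2 weeks later, mice with confirmed lung metastases were randomized by bioluminescent burden. They then got four biweekly iv injections in cremophor EL:ethanol:saline (5:5:90). Weekly imaging used D-luciferin 150 mg/kg ip. Survival was analysed by Kaplan–Meier log-rank; body weight was measured 2–3 times weekly.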

[3] = patients receiving docetaxel 100 mg/m^2 for TNBC; cited from earlier work
GCRC-2076 PDX = assay: Orthotopic TNBC PDX GCRC-2076; format: in vivo, mouse; settings: for median survival: GCRC-2076 at 0.5x MTD, vehicle 30 days
Method in brief: (§1)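 PDX tumor fragments (1–1.5 mm3) were implanted into the left fat pad of female NSG mice (6–8 weeks), passaged ≤8 times. Mice were randomized at 100–250 mm3 and treated iv once weekly for 4 weeks, with doses set as fractions of each agent's MTD. Caliper volume was calculated as 4/3π[(a/2)×(b/2)^2]. Kaplan–Meier log-rank and Student's t-test were used.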

GCRC-1945 = assay: Brain metastatic tumor model, intracranial GCRC-1945 in NSG mice; format: in vivo, mouse; settings: for body weight loss: GCRC-1945 brain model, DZ-2384 10 mg/kg, paclitaxel 40 mg/kg
Method in brief: (§2)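 Cells were implanted intracranially into the right frontal lobe of female NSG mice (6–8 weeks): MDA-MB-231-BrM2 at 7.5×10^4 cells, or luciferase-expressing GCRC-1945 at 1×10^5 cells. Mice were randomized by bioluminescent tumor burden, then dosed iv biweekly for 2 weeks in cremophor EL:ethanol:saline (5:5:90). Imaging was weekly (D-luciferin 150 mg/kg ip, 10 min prior; photon flux). Survival was analysed by Kaplan–Meier log-rank and weights tracked.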

RenCa tumors = assay: RenCa syngeneic renal carcinoma model in Balb/c mice; format: in vivo, mouse; settings: within the first 18 days of treatment
Method in brief: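 Balb/c mice (6–8 weeks) were injected with 2.5×10^5 RenCa cells in the left lower flank, then randomized at 100–150 mm3 (n=7/group). On day 1 they got a single iv dose of test compound (14 mg/kg) or cremophor EL:ethanol:saline vehicle. From 4 days later, they received biweekly ip anti-CTLA-4 (9H10) or rat IgG2a isotype (2A3) at 10 mg/kg for 2 weeks. Individual tumor volumes were measured 2–3 times weekly.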

MDA-MB-231-BrM2 = assay: Brain metastatic tumor model, intracranial MDA-MB-231-BrM2 in NSG mice; format: in vivo, mouse; settings: for body weight loss: MDA-MB-231-BrM2 brain model, DZ-2384 10 mg/kg, paclitaxel 40 mg/kg
Method in brief: as §2

[4] = Maximum tolerated dose in nontumor bearing NSG mice; format: in vivo, mouse
Method in brief: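 Each compound was given to four mice of the relevant strain as four biweekly iv injections. General condition was checked at least three times weekly. Endpoints were >20% weight loss for more than three consecutive days, death, or severe distress. Weights, clinical signs and survival were recorded until 1 week after the last dose.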

[5] = format: in vivo, mouse
Method in brief: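 Female NSG mice bearing MDA-MB-231-BrM2 mammary fat pad tumors received a single iv bolus of 10 or 40 mg/kg, depending on compound, in cremophor:ethanol:saline (5:5:90); n=4 per time point. Sampling was at 0–24 h. Plasma was taken, then mice were perfused with 20 ml saline via the left ventricle before brain, heart, lung and tumor harvest. Homogenates were measured by LC–MS/MS; tissue/plasma AUC0–∞ ratios were calculated.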

GCRC-1945 PDX = assay: Orthotopic TNBC PDX GCRC-1945 model in NSG mice; format: in vivo, mouse; settings: for median survival: GCRC-1945 at MED (DZ-2384 1.25 mg/kg, paclitaxel 10 mg/kg), vehicle 36 days
Method in brief: as §1

CC(=O)O[C@@]12CO[C@@H]1C[C@H](O)[C@@]1(C)C(=O)[C@H](O)C3=C(C)[C@@H](OC(=O)[C@H](O)[C@@H](NC(=O)OC(C)(C)C)c4ccccc4)C[C@@](O)([C@@H](OC(=O)c4ccccc4)[C@H]21)C3(C)C [docetaxel, reference compound]
loss in digital and caudal nerve conduction velocity ([1]; rat, docetaxel 10 mg/kg (lowest dose tested)): 12–23%
antitumor effect [2]: effective at only the 4 mg/kg dose
weight loss ([2]; MDA-MB-231-LM2 model, 4 mg/kg docetaxel (MED)): more than 10%
exposure in patients [3]: 4810 to 5200 ng·h/mL

CC(C)[C@H](O)C(=O)N[C@H]1Cc2ccc3c(c2)[C@]2(C4=C(c5nc(CO)co5)N=C(O4)[C@H](C(C)(C)C)NC1=O)c1cc(F)ccc1N[C@@H]2O3 [DZ-2384]
effects on peripheral nerves ([1]; rat model of peripheral neuropathy, effective levels): no detrimental effects on peripheral nerves
antitumor efficacy (GCRC-2076 PDX; GCRC-2076, 0.25x and 0.5x MTD): more effective than paclitaxel
median survival (GCRC-2076 PDX): 88 days
body weight loss (GCRC-1945): less than 10%
efficacy (tumor burden, median survival vs vehicle) (GCRC-1945; intracranial GCRC-1945, MTD, iv biweekly for 2 weeks): efficacious
effect on tumor volume relative to vehicle control (RenCa tumors): modest effects on tumor volume
body weight loss (MDA-MB-231-BrM2): less than 10%
efficacy (tumor burden, median survival vs vehicle) (MDA-MB-231-BrM2; intracranial MDA-MB-231-BrM2, MTD, iv biweekly for 2 weeks): efficacious
maximum tolerated dose (MTD) ([4]; nontumor bearing NSG mice, iv biweekly for 2 weeks): 10 mg/kg
proportion that accumulates in the brain relative to plasma exposure ([5]; AUC ratio brain/plasma, single iv dose at MTD, NSG mice): 15%
accumulation in tumor tissue relative to plasma ([5]; AUC ratio tumor/plasma, single iv dose at MTD, NSG mice): 18 fold
maximum concentration (Cmax) ratio in tumor relative to plasma ([5]; single iv dose at MTD, NSG mice): 1.3
antitumor efficacy (GCRC-1945 PDX; GCRC-1945, 0.125x and 0.25x MTD): more effective than paclitaxel
antitumor efficacy (GCRC-1945 PDX; GCRC-1945, 0.5x MTD): equally effective
median survival (GCRC-1945 PDX): 71 days
tumor free mice (bioimaging) ([2]; MDA-MB-231-LM2, 4.5 mg/kg, 5 months after treatment initiation): four of nine
median survival ([2]; MDA-MB-231-LM2, 4.5 mg/kg, vehicle 37 days): more than 150 days
antitumor effect [2]: profound antitumor effect at all doses tested

CC(=O)O[C@H]1C(=O)[C@@]2(C)[C@H]([C@H](OC(=O)c3ccccc3)[C@]3(O)C[C@H](OC(=O)[C@H](O)[C@@H](NC(=O)c4ccccc4)c4ccccc4)C(C)=C1C3(C)C)[C@]1(OC(C)=O)CO[C@@H]1C[C@@H]2O [paclitaxel, reference compound]
antitumor efficacy (GCRC-2076 PDX; GCRC-2076, 0.25x MTD): not effective
median survival (GCRC-2076 PDX): 69 days
body weight loss (GCRC-1945): less than 10%
body weight loss (MDA-MB-231-BrM2): less than 10%
MTD at 2 weeks ([4]; NSG, mouse, in vivo, iv): 40 mg/kg
half-life ([5]; female, NSG, mouse, tumor, iv, 40 mg/kg): 19.1 h
antitumor efficacy (GCRC-1945 PDX; GCRC-1945, 0.5x MTD): equally effective
median survival (GCRC-1945 PDX): 53 days
